Laboratory results from ChEMBL document CHEMBL5058577, “EUbOPEN Chemogenomics Library 2 (Multiplex)” (2022).

System: HEK-293T
Experiment: Multiplex assay against HEK293T
Format: toxicity, cell-based
Details: human
Outline: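 Live cells were stained at seeding with Hoechst33342, BioTracker Green Microtubule Cytoskeleton Dye, MitoTracker Red and Annexin V Alexa Fluor 680, then imaged on a CQ1 microscope at 37°C and 5% CO2 after compound addition. CellPathfinder machine-learning gating split cells into Hoechst high-intensity objects or normal cells. Normal cells were split into healthy, pyknosed or fragmented nuclei, and pyknosed cells into mitotic or apoptotic. Tubulin, mitochondrial-mass and membrane-permeability phenotypes are per cents of healthy-nucleus cells.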

[1] = 12 h, 1 µM, compound concentration 1 uM, replicate 1
[2] = 12 h, 1 µM, compound concentration 1 uM, replicate 2
[3] = 12 h, 10 µM, compound concentration 10 uM, replicate 1
[4] = 12 h, 10 µM, compound concentration 10 uM, replicate 2
[5] = 24 h, 1 µM, compound concentration 1 uM, replicate 1
[6] = 24 h, 1 µM, compound concentration 1 uM, replicate 2
[7] = 24 h, 10 µM, compound concentration 10 uM, replicate 1
[8] = 24 h, 10 µM, compound concentration 10 uM, replicate 2
[9] = 48 h, 1 µM, compound concentration 1 uM, replicate 1
[10] = 48 h, 1 µM, compound concentration 1 uM, replicate 2
[11] = 48 h, 10 µM, compound concentration 10 uM, replicate 1
[12] = 48 h, 10 µM, compound concentration 10 uM, replicate 2

CCCN1CCC[C@@H]2Cc3n[nH]cc3C[C@H]21.Cl [QUINPIROLE HYDROCHLORIDE]
Population Apoptotic (%) [1]: 32% | Population Fragmented Nuclei (%) [1]: 6% | Population Healthy Nuclei (%) [1]: 84% | Population Hoechst High Intensity Objects (%) [1]: 6% | Population Membrane Permeable-Phenotype (%) [1]: 0% | Population Mitochondria Different-Phenotype (%) [1]: 37% | Population Mitotic Cells (%) [1]: 67% | Population Normal (%) [1]: 93% | Population Pyknosed Nuclei (%) [1]: 9% | Population Tubulin-Different-Phenotype (%) [1]: 22% | Total Cell Count [1]: 447 | Population Apoptotic (%) [2]: 63% | Population Fragmented Nuclei (%) [2]: 4% | Population Healthy Nuclei (%) [2]: 82% | Population Hoechst High Intensity Objects (%) [2]: 3% | Population Mitochondria Different-Phenotype (%) [2]: 67% | Population Mitotic Cells (%) [2]: 36% | Population Normal (%) [2]: 96% | Population Pyknosed Nuclei (%) [2]: 12% | Population Tubulin-Different-Phenotype (%) [2]: 26% | Total Cell Count [2]: 294 | Population Apoptotic (%) [3]: 55% | Population Fragmented Nuclei (%) [3]: 11% | Population Healthy Nuclei (%) [3]: 72% | Population Hoechst High Intensity Objects (%) [3]: 9% | Population Membrane Permeable-Phenotype (%) [3]: 0% | Population Mitochondria Different-Phenotype (%) [3]: 53% | Population Mitotic Cells (%) [3]: 44% | Population Normal (%) [3]: 90% | Population Pyknosed Nuclei (%) [3]: 15% | Population Tubulin-Different-Phenotype (%) [3]: 40% | Total Cell Count [3]: 381 | Population Apoptotic (%) [4]: 46% | Population Fragmented Nuclei (%) [4]: 5% | Population Healthy Nuclei (%) [4]: 78% | Population Hoechst High Intensity Objects (%) [4]: 5% | Population Mitochondria Different-Phenotype (%) [4]: 69% | Population Mitotic Cells (%) [4]: 53% | Population Normal (%) [4]: 94% | Population Pyknosed Nuclei (%) [4]: 16% | Population Tubulin-Different-Phenotype (%) [4]: 26% | Total Cell Count [4]: 312 | Population Apoptotic (%) [5]: 30% | Population Fragmented Nuclei (%) [5]: 12% | Population Healthy Nuclei (%) [5]: 79% | Population Hoechst High Intensity Objects (%) [5]: 3% | Population Membrane Permeable-Phenotype (%) [5]: 0% | Population Mitochondria Different-Phenotype (%) [5]: 17% | Population Mitotic Cells (%) [5]: 70% | Population Normal (%) [5]: 96% | Population Pyknosed Nuclei (%) [5]: 8% | Population Tubulin-Different-Phenotype (%) [5]: 14% | Total Cell Count [5]: 600 | Population Apoptotic (%) [6]: 29% | Population Fragmented Nuclei (%) [6]: 8% | Population Healthy Nuclei (%) [6]: 81% | Population Hoechst High Intensity Objects (%) [6]: 2% | Population Mitochondria Different-Phenotype (%) [6]: 37% | Population Normal (%) [6]: 97% | Population Pyknosed Nuclei (%) [6]: 9% | Population Tubulin-Different-Phenotype (%) [6]: 16% | Total Cell Count [6]: 390 | Population Apoptotic (%) [7]: 45% | Population Fragmented Nuclei (%) [7]: 10% | Population Healthy Nuclei (%) [7]: 77% | Population Hoechst High Intensity Objects (%) [7]: 4% | Population Membrane Permeable-Phenotype (%) [7]: 0% | Population Mitochondria Different-Phenotype (%) [7]: 38% | Population Mitotic Cells (%) [7]: 54% | Population Normal (%) [7]: 95% | Population Pyknosed Nuclei (%) [7]: 11% | Population Tubulin-Different-Phenotype (%) [7]: 27% | Total Cell Count [7]: 529 | Population Apoptotic (%) [8]: 43% | Population Fragmented Nuclei (%) [8]: 7% | Population Healthy Nuclei (%) [8]: 78% | Population Hoechst High Intensity Objects (%) [8]: 2% | Population Mitochondria Different-Phenotype (%) [8]: 43% | Population Mitotic Cells (%) [8]: 56% | Population Normal (%) [8]: 97% | Population Pyknosed Nuclei (%) [8]: 13% | Population Tubulin-Different-Phenotype (%) [8]: 13% | Total Cell Count [8]: 406 | Population Apoptotic (%) [9]: 21% | Population Fragmented Nuclei (%) [9]: 16% | Population Healthy Nuclei (%) [9]: 76% | Population Hoechst High Intensity Objects (%) [9]: 1% | Population Membrane Permeable-Phenotype (%) [9]: 1% | Population Mitochondria Different-Phenotype (%) [9]: 9% | Population Mitotic Cells (%) [9]: 78% | Population Normal (%) [9]: 98% | Population Pyknosed Nuclei (%) [9]: 6% | Population Tubulin-Different-Phenotype (%) [9]: 10% | Total Cell Count [9]: 1105 | Population Apoptotic (%) [10]: 33% | Population Fragmented Nuclei (%) [10]: 11% | Population Healthy Nuclei (%) [10]: 84% | Population Hoechst High Intensity Objects (%) [10]: 2% | Population Mitochondria Different-Phenotype (%) [10]: 19% | Population Mitotic Cells (%) [10]: 66% | Population Pyknosed Nuclei (%) [10]: 4% | Population Tubulin-Different-Phenotype (%) [10]: 8% | Total Cell Count [10]: 649 | Population Apoptotic (%) [11]: 40% | Population Fragmented Nuclei (%) [11]: 15% | Population Healthy Nuclei (%) [11]: 78% | Population Hoechst High Intensity Objects (%) [11]: 2% | Population Membrane Permeable-Phenotype (%) [11]: 1% | Population Mitochondria Different-Phenotype (%) [11]: 23% | Population Mitotic Cells (%) [11]: 59% | Population Normal (%) [11]: 97% | Population Pyknosed Nuclei (%) [11]: 6% | Population Tubulin-Different-Phenotype (%) [11]: 15% | Total Cell Count [11]: 772 | Population Apoptotic (%) [12]: 33% | Population Fragmented Nuclei (%) [12]: 13% | Population Healthy Nuclei (%) [12]: 80% | Population Hoechst High Intensity Objects (%) [12]: 1% | Population Membrane Permeable-Phenotype (%) [12]: 0% | Population Mitochondria Different-Phenotype (%) [12]: 28% | Population Mitotic Cells (%) [12]: 66% | Population Normal (%) [12]: 98% | Population Tubulin-Different-Phenotype (%) [12]: 13% | Total Cell Count [12]: 654
